Hits are enriched below; roughly 1.6% of the tested compounds scored in any of these assays.
PLC-gamma1 inh: PLC-gamma1 enzyme inhibitors, primary screen, biochemical, fluorescence, purified enzyme; 1-phosphatidylinositol 4,5-bisphosphate phosphodiesterase gamma-1 (Homo sapiens), P19174; fluorogenic substrate; inhibition, % at 12.2 µM; 370,000 compounds, 0.84% hits
PLCb3 inh: human PLC-beta3 inhibitors, primary screen, biochemical, fluorescence; 1-phosphatidylinositol 4,5-bisphosphate phosphodiesterase beta-3 (Homo sapiens), Q01970; Purified PLC-beta3, fluorogenic substrate; inhibition, % at 12.2 µM; 370,000 compounds, 0.18% hits; in the data active = inhibition above about 11%;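 note: 0% = median of compound wells on plate and 100% = full blocker control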
procasp3 activ: activators of human procaspase-3 D3A mutant, primary screen, biochemical, absorbance, PC-3 D3A mutant, single concentration; Caspase-3 (Homo sapiens), P42574; recombinant procaspase-3 D3A, Ac-DEVD-pNA absorbance 405 nm; activation, % at 8.5 µM; 330,000 compounds, 0.11% hits; AID 463141, 2010;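 active = activation above the mean of all tested compounds plus 3 SD, cut at about 21% in these data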;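 note: 0% = DMSO alone and 100% = DMSO wells spiked with extra 5 µM PC-3 D3A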
Target sequence (P42574 whole entry D9A/D28A/D175A): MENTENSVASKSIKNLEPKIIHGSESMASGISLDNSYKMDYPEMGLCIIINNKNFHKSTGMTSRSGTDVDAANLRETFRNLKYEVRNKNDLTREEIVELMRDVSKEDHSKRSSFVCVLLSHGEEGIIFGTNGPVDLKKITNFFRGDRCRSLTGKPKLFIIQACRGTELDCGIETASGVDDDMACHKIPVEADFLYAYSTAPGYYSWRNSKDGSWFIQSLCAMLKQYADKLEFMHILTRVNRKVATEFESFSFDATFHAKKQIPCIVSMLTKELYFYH
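Test system: Procaspase-3 D3A mutant; medium: Zinc-free HEPES/NaCl buffer with 0.01% Triton X-100 at pH 7.4; reagent: DEVD-pNA substrate; doses: one concentration, 8.5 µM nominal, 0.8% DMSO; times: 1 h preincubation plus 2 h reaction at 25 °C; signal: Epi-absorbance at 405 nm of released p-nitroaniline, 0 and 120 min; replicates: singlicate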
HGIII-sPLA2 inh: human group III sPLA2 inhibitors, primary screen, biochemical, QFRET, BODIPY PC-A2 liposome substrate | Group 3 secretory phospholipase A2 (Homo sapiens), Q9NZ20 | QFRET BODIPY PC-A2 liposome hydrolysis, fluorescence | inhibition, % at 12.2 µM | 370,000 compounds, 0.56% hits;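 active = inhibition above mean plus 3 SD of compounds lying within the high and low control bounds, cut at about 19% in these data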;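 note: 0% = median of test compound wells and 100% = no enzyme DMSO wells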
procasp7 counter: procaspase-7 activators, primary screen, counter-screen for procaspase-3 activator project, biochemical, absorbance, HTS, human; recombinant procaspase-7, Ac-DEVD-pNA absorbance 405 nm; D23A/D198A/D206A triple mutant, cannot self-cleave; scale: DMSO 0, 5 µM enzyme 100; activation, % at 8.5 µM; 330,000 compounds, 0.093% hits; AID 463210, 2010;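 active = percent activation above the screen-wide mean plus 3 SD, cut at about 25% in these data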
Target sequence (P55210 whole entry D23A/D198A/D206A): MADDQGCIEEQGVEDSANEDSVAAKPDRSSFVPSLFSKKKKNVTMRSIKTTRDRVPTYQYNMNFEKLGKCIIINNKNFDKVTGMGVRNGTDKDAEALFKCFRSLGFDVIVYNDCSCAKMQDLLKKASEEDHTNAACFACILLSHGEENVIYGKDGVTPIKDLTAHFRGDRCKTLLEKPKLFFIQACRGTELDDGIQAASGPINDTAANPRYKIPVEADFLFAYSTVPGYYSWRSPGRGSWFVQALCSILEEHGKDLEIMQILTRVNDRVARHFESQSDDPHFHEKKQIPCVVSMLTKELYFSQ
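signal = Epi-absorbance of released pNA at 405 nm, two timepoints | assay system = Uncleavable procaspase-7 mutant enzyme | reagent = Ac-DEVD-pNA substrate, 400 µM as added | times = 1 h enzyme–compound preincubation and 2 h substrate reaction, both 25 °C | benchmarks = low DMSO alone, high DMSO plus 5 µM PC-7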
PLCg1 ctr: PLC-gamma1 enzyme inhibitors, counter-screen for PLC-beta3 inhibitor project, biochemical, fluorescence; shares compounds with PLC-gamma1 inh; purified PLC-gamma1, fluorogenic substrate; inhibition, % at 12.3 µM; 3,300 compounds, 3.1% hits
PLCb3 confirm: PLC-beta3 inhibitor confirmation, biochemical, fluorescence, purified enzyme; shares compounds with PLC-gamma1 inh; AID 743261, 2014; inhibition, % at 12.3 µM; fluorogenic substrate fluorescence; 3,300 compounds, 1% hits; in the data active = inhibition above about 11%
An asterisk follows results filed as active. Cut-off read from the data, not from the text of the source, unless noted: active = inhibition above about 9.5%; inactive = the rest.

Screening CN(C(=O)COC(=O)c1ccc(=O)n(Cc2ccccc2)n1)C1CCS(=O)(=O)C1 (stereo unspecified) returned PLC-gamma1 inh 4.4, PLCb3 inh -1.6, procasp3 activ -11.6, HGIII-sPLA2 inh 7.3 and procasp7 counter 9.3.
`Cc1nc2c(c(=O)c3ccccc3n2C)c(=O)n1C1CCCCCC1` gave PLC-gamma1 inh 2.2, PLCb3 inh -1.9, procasp3 activ 1.3, HGIII-sPLA2 inh -3.0 and procasp7 counter 12.8.
For CCOc1cc(/C=N/NC(=O)N/N=C/c2ccc(O)c(OCC)c2)ccc1O the results were PLC-gamma1 inh 5.9, PLCb3 inh 13.0*, procasp3 activ 3.6, HGIII-sPLA2 inh -12.6, procasp7 counter 4.9, PLCg1 ctr 3.8 and PLCb3 confirm -1.6.
For COc1cc(NS(=O)(=O)c2ccc(NC(=O)CN3C(=O)c4ccccc4C3=O)cc2)nc(OC)n1 the results were PLC-gamma1 inh 12.0*, PLCb3 inh 4.5, procasp3 activ 2.6, HGIII-sPLA2 inh -15.2, procasp7 counter -12.2, PLCg1 ctr 3.3 and PLCb3 confirm 9.6.
`Cc1cc(-c2nnc(SCCC(=O)Nc3ccccc3)o2)no1` gave PLC-gamma1 inh -1.2, PLCb3 inh -3.5 and HGIII-sPLA2 inh -5.2.
COc1ccc(CN2CCC[C@]3(N[C@H](c4ccc(C)cc4)[C@@H]4C(=O)N(C)C(=O)[C@@H]43)C2=O)cc1 was read as PLC-gamma1 inh -1.8, PLCb3 inh 1.4 and HGIII-sPLA2 inh 1.4.
For COc1ccc(-c2noc3c2-c2nc(-c4ccc(Br)cc4)sc2CC3)cc1 the results were PLC-gamma1 inh 14.0*, PLCb3 inh 2.6, procasp3 activ 6.8, HGIII-sPLA2 inh 3.0, procasp7 counter 3.8, PLCg1 ctr -10.2 and PLCb3 confirm -7.5.
Nn1c(Cc2ccccc2F)nnc1SCn1nnc2ccccc2c1=O was read as PLC-gamma1 inh 11.1*, PLCb3 inh 3.3, procasp3 activ 2.2, HGIII-sPLA2 inh 2.8, procasp7 counter 0.9, PLCg1 ctr -5.6 and PLCb3 confirm -1.2.
For c1ccc(Cn2ncc3ccccc32)cc1 the results were PLC-gamma1 inh 14.9*, PLCb3 inh 3.1, procasp3 activ -6.9, HGIII-sPLA2 inh -9.0, procasp7 counter -5.4, PLCg1 ctr -8.0 and PLCb3 confirm -0.9.
Screening CCOC(=O)CC1C(=O)NCCN1C(=O)c1ccc(F)cc1F (stereo unspecified) returned PLC-gamma1 inh -1.1, PLCb3 inh 1.4, procasp3 activ -2.6, HGIII-sPLA2 inh -0.8 and procasp7 counter -3.8.
Screening COc1ccc(NC(=O)c2cccc(NC(=O)C(C)C)c2)c([N+](=O)[O-])c1 returned PLC-gamma1 inh -0.5, PLCb3 inh 0.9, procasp3 activ 3.8, HGIII-sPLA2 inh 8.8 and procasp7 counter -0.2.
Screening C=C(C)[C@@H]1CCC2(C(=O)O)CC[C@]3(C)[C@H](CC[C@@H]4[C@@]5(C)CCC(=O)C(C)(C)[C@@H]5CC[C@]43C)[C@@H]12 (stereo partly specified) returned PLC-gamma1 inh 2.0, PLCb3 inh 1.2, procasp3 activ 5.1, HGIII-sPLA2 inh 8.2 and procasp7 counter 2.0.
Screening O=C(CCn1cccn1)Nc1ccc(-c2ccno2)cc1 returned PLC-gamma1 inh -5.0, PLCb3 inh -5.9, procasp3 activ 4.1, HGIII-sPLA2 inh 5.4 and procasp7 counter -0.5.
`Cc1cc(C(=O)Nc2ccccc2N2CCCCC2)no1` gave PLC-gamma1 inh 9.8*, PLCb3 inh 8.3, procasp3 activ -0.4, HGIII-sPLA2 inh 10.0, procasp7 counter -7.2, PLCg1 ctr -5.2 and PLCb3 confirm -21.1.
For COc1ccc(-c2csc(=NCCO)n2-c2ccccc2)cc1 the results were PLC-gamma1 inh 10.0*, PLCb3 inh -3.6, HGIII-sPLA2 inh 19.2, PLCg1 ctr -3.4 and PLCb3 confirm -1.2.
CC(=O)Nc1sc(N/N=C\c2ccc(O)cc2)nc1-c1cccs1 was read as PLC-gamma1 inh 1.7, PLCb3 inh -15.1, procasp3 activ -4.7, HGIII-sPLA2 inh 2.6 and procasp7 counter -13.3.
O=C1CCC[C@H]2C[C@H](NCc3ccc(Cl)c(C(F)(F)F)c3)CC[C@]23CCCN13 was read as PLC-gamma1 inh -0.9, PLCb3 inh 0.0 and HGIII-sPLA2 inh 0.2.
`CC(C)(C)OC(=O)NCc1ccc(CNC(=O)c2[nH]cnc2C(=O)N[C@@H](Cc2ccccc2)C(=O)OC(C)(C)C)cc1` gave PLC-gamma1 inh 9.5*, PLCb3 inh 8.1, procasp3 activ -1.1, HGIII-sPLA2 inh -5.9, procasp7 counter 1.6, PLCg1 ctr -3.0 and PLCb3 confirm 0.7.
`CC(=O)Nc1cccc(N(C)C)c1` gave PLC-gamma1 inh -2.4, PLCb3 inh -0.5, procasp3 activ -1.6, HGIII-sPLA2 inh -4.2 and procasp7 counter -2.2.
For CN(C)C(=O)c1ccccc1Sc1cc(Cl)ccc1Cl the results were PLC-gamma1 inh 15.2*, PLCb3 inh -0.9, procasp3 activ 1.5, HGIII-sPLA2 inh 3.7, procasp7 counter 3.7, PLCg1 ctr -2.6 and PLCb3 confirm -0.6.
`CC(OC(=O)c1cccc(S(=O)(=O)N2CCCCC2)c1)C(=O)NCC1CCCCC1` (stereo unspecified) gave PLC-gamma1 inh 9.9*, PLCb3 inh -0.4, HGIII-sPLA2 inh 5.7, PLCg1 ctr 4.0 and PLCb3 confirm 3.0.
`CC1(C)CC(=O)C(C(O)c2cccc([N+](=O)[O-])c2)C(C)(C)N1` (stereo unspecified) gave PLC-gamma1 inh 2.0, PLCb3 inh -3.8, procasp3 activ 0.8, HGIII-sPLA2 inh -0.9 and procasp7 counter 10.1.
Screening [O-]C1=N/[N+](=C/c2ccccc2Cl)CC1 returned PLC-gamma1 inh 11.4*, PLCb3 inh 6.5, procasp3 activ -9.8, HGIII-sPLA2 inh 6.2, procasp7 counter -10.3, PLCg1 ctr -5.8 and PLCb3 confirm -2.0.
`CC(C)C[C@H]1COc2cc(Br)ccc2S(=O)(=O)N1Cc1cn(Cc2ccco2)nn1` gave PLC-gamma1 inh 0.2, PLCb3 inh 2.1 and HGIII-sPLA2 inh -5.5.

Assay outcomes deposited in PubChem by The Scripps Research Institute Molecular Screening Center.
